High-throughput results deposited in PubChem BioAssay by several laboratories.
Lmaj promast: reduces viability of Leishmania major promastigotes. actives 9% (n = 200,000). inhibition, % at 10 µM. resazurin fluorescence viability; in the data active = inhibition above about 50%;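 also: promastigotes grown with compound for 44 hours at 28 °C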
WT yeast gro inh: growth inhibition of WT yeast, mitochondrial fusion screen; mitochondrial fusion phenotypic screen, WT strain; inhibition, % at 10 µM; actives 2.1% (n = 190,000); AID 1362; in the data active = inhibition above about 58%; tested in S. cerevisiae
PMI activator: increases human mannose-6-phosphate isomerase activity | P34949 | purified human PMI, coupled resazurin fluorescence, 20 min; hits give high values; 1 = vehicle control, 0 substrate-free wells | activation factor at 20 µM | actives 0.005% (n = 190,000) | AID 1214;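 active = activation factor of 2 or more at 20 µM, relative to plate controls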
Target sequence (P34949 whole entry, looked up): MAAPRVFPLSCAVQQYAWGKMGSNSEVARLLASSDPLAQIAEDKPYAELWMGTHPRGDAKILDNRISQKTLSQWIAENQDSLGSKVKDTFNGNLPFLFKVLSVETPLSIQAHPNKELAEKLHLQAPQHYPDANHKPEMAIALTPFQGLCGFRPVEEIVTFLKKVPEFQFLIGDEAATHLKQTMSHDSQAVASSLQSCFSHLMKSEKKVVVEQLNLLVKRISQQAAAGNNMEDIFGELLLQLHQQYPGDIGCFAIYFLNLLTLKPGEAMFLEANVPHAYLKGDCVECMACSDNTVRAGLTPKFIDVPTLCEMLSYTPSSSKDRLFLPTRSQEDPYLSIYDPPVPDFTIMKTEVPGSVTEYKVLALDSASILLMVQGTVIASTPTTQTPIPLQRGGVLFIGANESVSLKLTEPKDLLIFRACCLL
PMI act satM6P: increases human PMI activity with near-saturating mannose 6-phosphate | coupled PMI enzyme assay, resazurin fluorescence, 20 min; hits give high values; 1 = untreated enzyme, 0 = substrate-free blank | AID 1216 | actives 0.34% (n = 190,000) | activation factor at 20 µM | P34949;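 active = activation factor of 2 or more at 20 µM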
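Material: human phosphomannose isomerase with PGI, G6PDH, diaphorase coupling enzymes / Reagent: Man-6-P substrate 1.0 mM / Dosing: single compound dose of 20 µM, 1% DMSO final / Incubation: enzyme reaction with compound 20 min at room temperature / Signal: resorufin fluorescence (Ex 544/Em 590 nm) from resazurin via diaphorase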
Diaphorase act: activates diaphorase or chemically reduces, flagging diaphorase assay artifacts; Diaphorase/resazurin coupled assay, resorufin fluorescence, 16 min; hits give high values; 1 = vehicle wells, 0 = NADH-free wells; activation factor at 20 µM; actives 0.005% (n = 190,000); AID 1229;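 active = diaphorase activity raised at least twofold by the compound at 20 µM; inactive = activation factor below 2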
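Measured by – red resorufin fluorescence at 544/590 nm excitation/emission · Test system – Clostridium kluyveri diaphorase, purified enzyme · Incubation – reaction time 16 min, room temperature · Buffer or medium – 50 mM HEPES pH 7.4 with 4.542 mM MgCl2, 0.005% Tween 20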
An asterisk follows results filed as active; . = not tested or not shown. Most compounds without a hit are left out; they make up all but 10% or so of the library.

SMILES	Lmaj promast	WT yeast gro inh	PMI activator	PMI act satM6P	Diaphorase act
COc1ccc(F)cc1C(=O)C1CCCN(Cc2ccc(Sc3nncn3C)o2)C1 (stereo not drawn)	14	5	1	1	0.9
CCOC(=O)C1(Cc2ccccc2)CCCN(Cc2cccc(C(C)=O)c2)C1 (stereo not drawn)	11	3	0.9	0.9	0.9
CN(C)S(=O)(=O)c1cc(NC(=O)CSc2nn(-c3ccc(Cl)cc3)c(=S)s2)ccc1Cl	93*	-10	0.9	0.9	0.8
Cc1ccc(S(=O)(=O)N2CCN(c3ccnc4cc(Cl)ccc34)CC2)cc1C	12	69*	0.9	1	0.9
O=C(c1ccc2c3c(cccc13)CC2)C1CCCN(Cc2cccnc2)C1 (stereo not drawn)	96*	22	0.8	0.9	0.9
CNC(=O)CNC(=O)Nc1ccc(Cl)c(Cl)c1	-3	-1	1	1	0.3
CCC(C)NS(=O)(=O)c1ccc(NC(=O)c2ccc([N+](=O)[O-])cc2Cl)cc1 (stereo not drawn)	13	14	0.8	0.8	0.7
O=C(CSc1ccc2ccccc2c1)Nc1ccc(S(=O)(=O)Nc2nccs2)cc1	54*	13	0.8	0.9	0.7
CS(=O)(=O)N1CCN(c2ccccc2NC(=O)c2ccc(-c3ccc(Cl)cc3Cl)o2)CC1	91*	19	0.9	1	0.9
Cc1ccc(C(NC(=O)NC(C)c2ccccc2)C(Cl)(Cl)Cl)cc1F (stereo not drawn)	30	64*	0.8	0.8	0.8
COc1ccc(N(C(=O)CCl)C(C(=O)NCCc2ccccc2)c2cccs2)cc1Cl (stereo not drawn)	100*	44	1.1	1.1	1
O=C(c1ccc2ccccc2c1)N1CCN(c2ccc(C(F)(F)F)cn2)CC1	98*	19	0.9	0.9	0.8
Cc1cc(C(=O)CSc2cccc[n+]2[O-])c(C)n1-c1ccc(Br)cc1	95*	-12	1.1	1	1.1
c1ccc(Nc2nc(N3CCOCC3)nc(N3CCOCC3)n2)cc1	0	5	1	1.1	1
CSC(=CC(=O)c1ccccc1)SC	85*	0	1	1	1
O=C(Nc1ccc2c(c1)OCO2)C1CCN(S(=O)(=O)Cc2ccccc2)CC1	-4	5	0.9	0.9	0.8
N#C/C(=N\Nc1ccc(Cl)cc1)C(=N)N1CCCCC1	73*	0	1	1	1
CCOC(=O)c1c(CN2CCOCC2)n(-c2ccccc2)c2cc(Br)c(OC)cc12	17	73*	0.8	0.8	0.7
CCc1ccc(CN(C)C(=O)CCc2nnc(CCc3cccc(OC)c3)o2)nc1	100*	2	0.9	0.9	0.8
CC1CCN(CCNC(=S)Nc2ccc(Cl)cc2)CC1	66*	5	1	1.1	1
COC(=O)c1ccccc1NC(=O)c1ccccc1N(C)S(C)(=O)=O	19	-6	0.8	0.9	0.8
CCC(=O)Nc1cccc2cccnc12	-6	-4	1	1	0.9
CCCCOc1ccccc1C1C(C(=O)OC)=CN(CC)C=C1C(=O)OC	61*	9	1.2	1	0.8
N=c1n(CC(=O)c2ccc([N+](=O)[O-])cc2)c2ccccc2n1Cc1ccc(Cl)cc1	100*	7	1	1.2	1
O=c1c2cc(Cl)ccc2[nH]c(=S)n1Cc1cccs1	19	6	1	0.9	0.8
SMILES	Lmaj promast	WT yeast gro inh	PMI activator	PMI act satM6P	Diaphorase act
Cc1cccc(OCCCC(=O)NCc2ccco2)c1	1	-4	1	1	0.9
O=C1NC(Cc2c[nH]c3ccccc23)C(=O)N1CCOc1ccccc1 (stereo not drawn)	96*	-5	0.9	1	0.8
CCn1cc(C(=O)OCc2cccc(Br)c2)c(=O)c2ccc(C)nc21	14	25	1	1	0.9
Cc1nc2c(C#N)c(C)[nH]n2c(=O)c1Cc1ccccc1	87*	29	0.9	0.9	0.9
CC(=O)NC1C(=O)Nc2c(C)cc(C)cc21 (stereo not drawn)	-6	-4	0.8	0.8	0.9
CCOC(=O)c1c(N)sc(C(O)(C(F)(F)F)C(F)(F)F)c1-c1ccc(F)cc1	-2	-12	0.8	0.9	0.8
Cc1cccc2nc(CSc3ccc(Cl)cc3)cn12	18	73*	0.8	0.9	0.8
CCN(CC)C(=O)C1CCCN(c2ccc([N+](=O)[O-])cc2/C=N/NC(=O)c2cccc([N+](=O)[O-])c2)C1 (stereo not drawn)	3	-11	0.8	1	0.9
COc1cc(NC(=O)c2ccc([N+](=O)[O-])cc2)ccc1NC(=O)C(C)C	-5	-4	0.9	0.9	0.8
Cn1cc(-c2nnnn2-c2cccc(C(F)(F)F)c2)c(C(F)(F)F)n1	1	-4	0.9	1	1
O=C(CSc1nnnn1-c1ccc(Cl)cc1)N1CCc2ccccc2C1	-6	81*	1	1.1	0.9
O=C(Nc1cnn(Cc2ccc(Cl)c(Cl)c2)c1)c1nc2ncccn2n1	8	14	1	1	0.9
CC1CCCN(CCCOc2ccccc2-c2ccccc2)C1 (stereo not drawn)	94*	32	1.1	1.1	0.9
OCCC1CN(Cc2cc3c(cc2Cl)OCO3)CCN1Cc1ccccc1 (stereo not drawn)	9	-1	0.9	1	0.9
Cc1cc2oc(=O)cc(CN3CCN(S(=O)(=O)/C=C/c4ccccc4)CC3)c2cc1C	96*	4	0.6	0.9	0.8
CN(Cc1ccccc1)CC(O)COc1ccc(CNCc2nccn2C)cc1 (stereo not drawn)	20	8	1	1.1	1.3
O=C(Cn1c(=O)n(Cc2ccco2)c(=O)c2c3c(sc21)CCCCC3)c1ccccc1	13	-5	0.9	1	0.7
CCOc1ccc(C(=O)N[C@H](C(=O)Nc2cccc(S(=O)(=O)N3CCCCC3)c2)C(C)C)cc1	97*	0	0.8	0.4	0.7
CC1CCCN(CCOCCSc2ccccc2)C1 (stereo not drawn)	98*	16	1	1.1	0.8
O=C(c1ccc(-n2cccc2)cc1)N1CCN(Cc2ccccc2)CC1	75*	-21	0.9	1	1
O=C(COC(=O)c1ccccc1C(=O)c1ccc(Cl)c([N+](=O)[O-])c1)NC1CCCCCC1	-3	78*	1	1.1	1
COc1cccc2[nH]c3c(N4CCN(Cc5ccc6c(c5)OCO6)CC4)ncnc3c12	89*	1	1	1.1	1.2
CCOc1ccc(C(=O)NC(=S)NCc2cccnc2)cc1[N+](=O)[O-]	-7	1	1	1	0.9
CCC(CC)=NNc1cccc([N+](=O)[O-])c1	-6	18	1.3	1.3	0.9
O=C(NN=C1CCCCCCCCCCC1)c1cccnc1	-6	-8	1.2	1.2	1.1
COc1ccc2c(c1)C=C(CN1CCN(C3CCCC3)C(CCO)C1)CO2 (stereo not drawn)	88*	-19	1	1	1
